Assay results from ChEMBL document CHEMBL3865819, “Myrsinane, Premyrsinane, and Cyclomyrsinane Diterpenes from Euphorbia falcata as Potassium Ion Channel Inhibitors with Selective G Protein-Activated Inwardly Rectifying Ion Channel (GIRK) Blocking Effects” (J Nat Prod, 2016).
pIC50: −log10 of the molar value.

Columns and labels:
Assay type in all cases: cell-based
[1] = target: T1, Kir3.1/Kir3.4 (Homo sapiens) (UniProt P48549+P48544); assay: Inhibition of GTPgammaS-induced activation of GIRK1/4 (unknown origin) expressed in HEK293 cells assessed as decrease in channel current at 1 uM after 2 mins at -40 mV holding potential by automated patch-clamp electrophysiology assay
How it was run: (§1)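 Whole-cell automated planar patch clamp on HEK-293 cells stably expressing GIRK1/4 (Kir3.1/3.4). Internal solution carries 0.9 mM GTPγS to activate channels; bath switched from 4 mM K+ to high-K+ (25 mM KCl) external, pH 7.4. Step to 60 mV, ramp to −140 mV, 100 ms at −140 mV, ~0.1 Hz; inward current read at −140 mV. After 3 min control, 1 then 10 μM for ~2 min each; K+-free solution baseline; two to three cells.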

[2] = target: T1, Kir3.1/Kir3.4 (Homo sapiens); assay: Inhibition of GTPgammaS-induced activation of GIRK1/4 (unknown origin) expressed in HEK293 cells assessed as decrease in channel current at 10 uM after 2 mins at -40 mV holding potential by automated patch-clamp electrophysiology assay; how it was run: as §1
hERG (KCNH2) [3] = target: T2, hERG (KCNH2) (Homo sapiens, UniProt Q12809); assay: Inhibition of human ERG expressed in HEK293 cells assessed as decrease in channel current at 3 uM after 3 mins at -80 mV holding potential by automated patch-clamp electrophysiology assay; settings: HEK293 cells that express hERG
T2 sequence (Q12809 whole entry): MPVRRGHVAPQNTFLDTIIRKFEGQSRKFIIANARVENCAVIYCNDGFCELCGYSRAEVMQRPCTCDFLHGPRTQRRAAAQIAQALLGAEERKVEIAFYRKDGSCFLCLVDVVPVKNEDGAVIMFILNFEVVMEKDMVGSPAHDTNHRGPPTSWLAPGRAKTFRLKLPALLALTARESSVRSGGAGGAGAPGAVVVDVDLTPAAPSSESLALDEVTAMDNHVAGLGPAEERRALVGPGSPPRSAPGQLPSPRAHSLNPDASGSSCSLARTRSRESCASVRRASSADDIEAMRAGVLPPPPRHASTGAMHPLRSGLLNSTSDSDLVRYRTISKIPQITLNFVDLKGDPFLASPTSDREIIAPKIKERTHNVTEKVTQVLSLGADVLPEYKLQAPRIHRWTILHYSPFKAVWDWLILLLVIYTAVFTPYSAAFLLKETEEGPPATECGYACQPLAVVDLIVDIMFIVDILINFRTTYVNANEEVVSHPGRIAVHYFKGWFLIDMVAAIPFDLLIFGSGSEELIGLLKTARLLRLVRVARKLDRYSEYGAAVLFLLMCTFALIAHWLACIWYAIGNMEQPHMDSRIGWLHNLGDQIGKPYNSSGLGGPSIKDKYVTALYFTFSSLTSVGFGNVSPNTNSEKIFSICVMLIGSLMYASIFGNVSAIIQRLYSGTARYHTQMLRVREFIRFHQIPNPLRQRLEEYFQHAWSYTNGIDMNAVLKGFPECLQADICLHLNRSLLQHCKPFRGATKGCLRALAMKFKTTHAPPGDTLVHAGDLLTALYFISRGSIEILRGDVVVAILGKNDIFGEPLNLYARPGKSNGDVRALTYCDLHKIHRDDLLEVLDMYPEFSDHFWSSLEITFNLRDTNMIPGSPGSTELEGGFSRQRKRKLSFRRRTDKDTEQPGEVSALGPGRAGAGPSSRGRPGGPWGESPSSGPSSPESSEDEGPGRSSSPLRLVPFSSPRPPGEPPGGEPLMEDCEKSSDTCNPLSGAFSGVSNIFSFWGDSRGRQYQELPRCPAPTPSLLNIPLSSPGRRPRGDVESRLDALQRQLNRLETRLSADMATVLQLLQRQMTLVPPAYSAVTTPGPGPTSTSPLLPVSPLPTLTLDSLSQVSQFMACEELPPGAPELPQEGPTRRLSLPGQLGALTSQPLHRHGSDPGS
How it was run: (§2)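 HEK-293 cells stably transfected with hERG (Kv11.1), whole-cell automated planar patch clamp. External solution 4 mM KCl, pH 7.4; internal KCl/KF/EGTA, pH 7.2. Protocol: 100 ms −40 mV reference step, 3 s at 20 mV, then 1 s at −40 mV for the outward tail current. After control, 3, 10, 30 μM cumulative, ~3 min each; amitriptyline 10 μM reference, then wash-out; two or three cells; DMSO ≤0.3% final.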

hERG (KCNH2) [4] = target: T2, hERG (KCNH2); assay: Inhibition of human ERG expressed in HEK293 cells assessed as decrease in channel current at 10 uM after 3 mins at -80 mV holding potential by automated patch-clamp electrophysiology assay; settings: HEK293 cells that express hERG; how it was run: as §2
hERG (KCNH2) [5] = target: T2, hERG (KCNH2); assay: Inhibition of human ERG expressed in HEK293 cells assessed as decrease in channel current at 30 uM after 3 mins at -80 mV holding potential by automated patch-clamp electrophysiology assay; settings: HEK293 cells that express hERG; how it was run: as §2
Kir3.1/Kir3.4 = target: T3, Kir3.1/Kir3.4 (Homo sapiens, UniProt P48544+P48549); assay: Inhibition of GTPgammaS-induced activation of GIRK1/4 (unknown origin) expressed in HEK293 cells assessed as decrease in channel current after 2 mins at -40 mV holding potential by automated patch-clamp electrophysiology assay
T3 sequence (P48549 whole entry): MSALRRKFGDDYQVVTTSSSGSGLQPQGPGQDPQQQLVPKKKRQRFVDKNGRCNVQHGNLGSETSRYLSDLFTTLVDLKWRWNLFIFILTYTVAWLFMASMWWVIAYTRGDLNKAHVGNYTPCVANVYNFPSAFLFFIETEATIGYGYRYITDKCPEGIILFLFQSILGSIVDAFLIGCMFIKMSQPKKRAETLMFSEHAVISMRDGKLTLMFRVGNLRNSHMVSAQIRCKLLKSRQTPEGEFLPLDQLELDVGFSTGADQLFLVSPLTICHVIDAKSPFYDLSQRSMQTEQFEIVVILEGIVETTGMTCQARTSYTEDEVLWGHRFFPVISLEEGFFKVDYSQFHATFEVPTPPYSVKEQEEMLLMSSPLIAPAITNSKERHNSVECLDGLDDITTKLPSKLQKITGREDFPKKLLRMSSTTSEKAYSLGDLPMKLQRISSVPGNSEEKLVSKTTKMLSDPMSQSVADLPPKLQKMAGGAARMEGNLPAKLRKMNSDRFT
T3 sequence (P48544 whole entry): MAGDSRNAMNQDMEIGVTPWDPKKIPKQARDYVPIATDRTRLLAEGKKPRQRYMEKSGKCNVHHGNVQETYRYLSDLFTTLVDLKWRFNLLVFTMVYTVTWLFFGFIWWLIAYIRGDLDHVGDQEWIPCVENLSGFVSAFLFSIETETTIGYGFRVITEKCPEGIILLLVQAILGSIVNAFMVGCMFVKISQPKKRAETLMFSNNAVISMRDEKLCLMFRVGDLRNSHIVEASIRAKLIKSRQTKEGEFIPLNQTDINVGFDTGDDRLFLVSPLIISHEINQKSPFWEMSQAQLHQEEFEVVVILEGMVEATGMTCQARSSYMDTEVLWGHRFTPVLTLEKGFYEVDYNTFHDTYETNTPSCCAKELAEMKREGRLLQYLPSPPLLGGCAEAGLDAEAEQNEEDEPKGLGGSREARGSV
How it was run: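 HEK-293 cells stably expressing Kir3.1/3.4, grown in MEM with 10% FBS and zeocin, trypsinised and resuspended serum-free. Whole-cell automated planar patch clamp. Internal solution contained 0.9 mM GTPγS. Recordings began in normal external solution (4 mM K+), then switched to high-K+ external solution (25 mM KCl, pH 7.4). Each cycle: step to 60 mV for 100 ms, 500 ms ramp to −140 mV, hold at −140 mV for 100 ms, about 0.1 Hz. Inward current taken from the −140 mV segment. After a 3 min control period, compound was added in rising concentrations, about 2 min each: 1 and 10 μM for screening on 2–3 cells, or 1, 3, 10 and 30 μM on at least 5 cells for IC50. Final DMSO was 0.3% or less. Current in K+-free solution served as baseline. 1 μM propafenone was the reference.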

Row | SMILES | inhibition [1] | inhibition [2] | inhibition at 0.05 h, 3 µM (hERG (KCNH2) [3]) | inhibition at 0.05 h, 10 µM (hERG (KCNH2) [4]) | inhibition at 0.05 h, 30 µM (hERG (KCNH2) [5]) | pIC50 (Kir3.1/Kir3.4)
1 | CCC(=O)O[C@@H]1[C@@H]2[C@@H](OC(C)=O)[C@@]34CO[C@@](C)([C@H](OC(C)=O)[C@@]2(OC(C)=O)C[C@@H]1C)[C@@H]3[C@@H](C(C)(C)OC(C)=O)C=CC4=O | 24% | 62% | 5% | 13% | 18% | 5.17
2 | CC(=O)O[C@@H]1[C@H]2[C@@H](OC(=O)C(C)C)[C@@H](C)C[C@]2(OC(C)=O)[C@@H](OC(C)=O)[C@]2(C)OC[C@]13C(=O)C=C[C@H](C(C)(C)OC(C)=O)[C@@H]23 [EUPHORBIAPROLIFERIN C] | 34% | 69% | 0% | 4% | 16% | 5.33
3 | CC(=O)O[C@@H]1[C@H]2[C@@H](OC(=O)C(C)C)[C@@H](C)C[C@]2(OC(C)=O)[C@@H](OC(C)=O)[C@]2(C)OC[C@]13C(=O)[C@H](OC(C)=O)[C@@H]1C[C@](C)(OC(C)=O)[C@@H]1[C@@H]23 | 28% | 61% | 8% | 16% | 23% | 5.01
4 | CC(=O)O[C@@H]1[C@H]2[C@@H](OC(=O)c3ccccc3)[C@@H](C)C[C@]2(OC(C)=O)[C@@H](OC(C)=O)[C@]2(C)OC[C@]13C(=O)C=C[C@H](C(C)(C)OC(C)=O)[C@@H]23 | 43% | 83% | 9% | 20% | 39% | 5.60
5 | CCC(C)C(=O)O[C@H]1C(=O)[C@@]23CO[C@@](C)([C@H](OC(C)=O)[C@@]4(OC(C)=O)C[C@H](C)[C@H](OC(=O)c5cccnc5)[C@@H]4[C@H]2OC(C)=O)[C@@H]3[C@@H]2[C@H]1C[C@]2(C)OC(C)=O (stereo not given in full) | 31% | 72% | 4% | 14% | 25% | 5.31
